In paper PMC3875364 (Biochemistry, 2013):

Assays:
[1] = test system: 5′-FAM-DNA20 (20-mer single-stranded DNA); assay: Fluorescence anisotropy; assay type: binding
In short: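 Binding was measured by fluorescence anisotropy. CCHC-containing constructs were reconstituted with 3 equiv zinc unless noted. Kd was fitted with a quadratic binding equation corrected for the bound/free intensity ratio.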

[2] = test system: 59-nt TAR RNA / TAR DNA hairpins; assay: Gel-shift TAR RNA/DNA annealing assay; assay type: biochemical, HIV-1; conditions: for kobs: average of three trials ± SD, SD; for Fold decrease of kobs relative to WT NC: normalized for protein concentration
[3] = test system: 59-nt TAR RNA and TAR DNA; assay: Sedimentation assay of nucleic acid aggregation; assay type: biochemical, HIV-1; conditions: 0.2 mM MgCl2
In short: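 Refolded 32P-TAR RNA (15 nM) and TAR DNA (45 nM) were incubated with varying protein in 20 mM HEPES pH 7.5 and 20 mM NaCl (final MgCl2 0.2 mM) for 30 min at 37 °C. Fragments were run at 10–50 μM, with or without zinc. Samples were centrifuged at 10000 rpm for 10 min, and supernatant radioactivity was counted by scintillation.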

[4] = 4 μM protein, 90 nM TAR DNA and 2 mM MgCl2
[5] = 0.88 μM peptide, 45 nM TAR DNA, 2 mM MgCl2

Substance: NC(1-14): HIV-1 NC fragment, residues 1-14, basic N-terminal domain
- Binding to 5′-FAM-DNA20 (in words) ([1]; FA, no zinc acetate): no binding could be detected
- Final % Annealing ([2]; 20 μM peptide, 15 nM TAR RNA, 45 nM TAR DNA, 0.2 mM MgCl2, 37 °C, 30 min): 3%
- Final % Annealing ([2]; 50 μM peptide, 15 nM TAR RNA, 45 nM TAR DNA, 0.2 mM MgCl2, 37 °C, 30 min): did not change appreciably

Substance: WT (zinc-less): full-length HIV-1 NC not reconstituted with zinc
- Final % Annealing [2, 4]: 22%
- kobs [2, 4]: 0.07 ± 0.02 min⁻¹
- Fold decrease of kobs relative to WT NC [2, 4]: 2 fold

Substance: NC(1-35): HIV-1 NC fragment, residues 1-35, purchased from Genscript
- Fold higher affinity of zinc-bound form relative to zinc-less variant ([1]; 5′-FAM-DNA20): 2- to 3 fold
- Fold lower ss DNA binding affinity than WT NC ([1]; 5′-FAM-DNA20, 50 mM NaCl): ≤ 2 fold
- Kd ([1]; read-out: Apparent binding dissociation constant Kd to 5′-FAM-DNA20, FA, 20 nM DNA, 20 mM HEPES pH 7.5, 50 mM NaCl, 5 mM β-mercaptoethanol, 10 μM TCEP, 1 μM zinc acetate, 30 min, 25 °C, average of three trials ± SD, SD): 86 ± 19 nM
- Nucleic acid aggregation (in words) [3]: essentially complete aggregation
- RNA annealed at 30 sec ([2]; 0.88 μM peptide, 45 nM TAR DNA, 0.2 mM MgCl2): ~ 75%
- Final % Annealing [2, 5]: 54%
- kobs [2, 5]: 0.17 ± 0.07 min⁻¹
- Fold decrease of kobs relative to WT NC ([2]; 0.88 μM peptide, 2 mM MgCl2): 1.3 fold
